Screening results as filed in PubChem BioAssay.
Sampled rows, rich in hits. Any-hit rate of the full collection: about 1.8%.
TDP2 absorb: TDP2 (human) inhibition, absorbance primary screen | recombinant TDP2, T5PNP hydrolysis, p-nitrophenol absorbance 415 nm | O95551 | inhibition, % at 12.8 µM | AID 720702 | actives 0.34% (n = 370,000);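 active means inhibition above the mean of all tested compounds plus 3 SD, set per campaign, cut at about 25% in these data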;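 further: 0% = DMSO with enzyme and 100% = buffer with substrate but no TDP2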
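test system = human TDP2 enzyme | input = TDP2 enzyme at 120 nM final | medium = 50 mM Tris-HCl pH 7.5 with Mg2+, KCl, DTT, BSA | also added = T5PNP substrate, 5 mM | times = 2 h at 37 °C | technique = epi absorbance | benchmarks = high control without enzyme, low control DMSO plus TDP2 | replication = each compound tested once, singlicate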
GSTO1 counter: GSTO1 inhibition, counter-screen for RBBP9 inhibitors | P78417 | recombinant GSTO1, activity-based probe fluorescence polarization | inhibition, % at 5.96 µM | actives 1.1% (n = 300,000) | AID 1974;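 active means inhibition above the campaign mean inhibition plus 3 SD, cut at about 35% in these data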;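 further: 0% = GSTO1-1 with DMSO and 100% = wells lacking GSTO1-1 enzyme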
CTSL1 counter: blocks F. hepatica cathepsin L1 in PFM18AAP counter-screen. inhibition, % at 5.96 µM. recombinant F. hepatica cathepsin L1, Z-Leu-Arg-MCA fluorescence. actives 0.49% (n = 300,000);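 active means inhibition above the mean of all tested compounds plus 3 SD, set per screening campaign, cut at about 17% in these data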;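 further: 0% = plate median of test compound wells and 100% = 1 µM Z-Phe-Ala-diazomethylketone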
Apaf-1 inh: blocks human Apaf-1 apoptosome activity; O14727; reconstituted apoptosome caspase-3 activity, DEVD-Rh110 fluorescence; inhibition, % at 20 µM; actives 0.71% (n = 330,000); AID 489030; active means inhibition of at least 40% at 20 µM;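 further: plate controls were DMSO wells for no effect and DEVD-CHO caspase inhibitor wells for full effect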
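System: reconstituted apoptosome with Apaf-1, cytochrome c, caspase-9, procaspase-3, dATP; Signal: Rh110 fluorescence intensity; Schedule: 30 min compound preincubation, 50 min activation, room temperature; Reagent: cytochrome c trigger plus (Z-DEVD)2-Rh110 caspase-3 substrate.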
PAD4 inh: inhibitors of human PAD4; Q9UM07; recombinant PAD4, RCA probe fluorescence polarization; inhibition, % at 6.36 µM; actives 0.41% (n = 330,000);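 active means percent inhibition above a cutoff equal to the mean of all tested compounds plus 3 SD, cut at about 15% in these data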;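 further: 0% = PAD4 with RCA probe and DMSO and 100% = probe without PAD4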
Target sequence (Q9UM07 whole entry, looked up): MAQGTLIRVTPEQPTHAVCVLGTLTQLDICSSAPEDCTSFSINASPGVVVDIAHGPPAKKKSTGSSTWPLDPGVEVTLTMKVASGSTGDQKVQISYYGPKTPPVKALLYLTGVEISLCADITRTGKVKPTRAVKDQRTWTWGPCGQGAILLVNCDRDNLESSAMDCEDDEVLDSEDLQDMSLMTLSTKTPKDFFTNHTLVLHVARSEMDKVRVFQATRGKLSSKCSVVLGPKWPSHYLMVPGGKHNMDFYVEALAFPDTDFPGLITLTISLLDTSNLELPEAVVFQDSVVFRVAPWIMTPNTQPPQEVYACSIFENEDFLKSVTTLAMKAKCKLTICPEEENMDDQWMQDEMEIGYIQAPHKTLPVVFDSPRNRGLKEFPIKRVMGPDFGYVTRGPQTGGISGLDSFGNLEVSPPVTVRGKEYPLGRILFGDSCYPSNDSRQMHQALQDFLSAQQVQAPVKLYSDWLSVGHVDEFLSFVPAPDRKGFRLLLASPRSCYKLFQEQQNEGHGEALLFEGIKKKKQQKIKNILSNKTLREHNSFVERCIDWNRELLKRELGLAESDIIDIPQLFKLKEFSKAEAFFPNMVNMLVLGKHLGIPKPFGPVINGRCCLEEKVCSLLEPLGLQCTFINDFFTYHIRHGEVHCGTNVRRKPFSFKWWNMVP
Apaf-1 inh conf2: confirmation of Apaf-1 inhibitors | shares compounds with Apaf-1 inh | AID 504614 | reconstituted apoptosome, caspase-3 DEVD-Rh110 fluorescence | actives 25% (n = 1,800) | inhibition, % at 20 µM;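 active means mean inhibition of at least 40% at 20 µM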;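 further: plate controls were DMSO wells for no effect and DEVD-CHO caspase inhibitor control wells for full effect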
Rh110 quench: Rh110 signal interference in Apaf-1 inhibitor counter-screen. shares compounds with Apaf-1 inh. 1,800 tested, under 10 active. AID 504615. Rh110 fluorescence interference, quenched caspase reaction. activation (fluorescence interference), % at 20 µM;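 active means signal rise of 40% or more at 20 µM, treated as a fluorescence artifact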
Fluor interf inh: counter-screen for Apaf-1 inhibitors: fluorescence interference, dose response; shares compounds with Apaf-1 inh; fluorescence interference counterscreen, Apaf-1 assay format; IC50, µM; 460 tested, under 10 active; call rule not given here
* hit, by the source's call.

For CCCC[C@H]1C2CC(OC(=O)NCCCc3ccccc3)C(C2)[C@H]2CCCCN21 (stereo not given in full) the results were TDP2 absorb -5.
Screening COc1cccc(-c2sc3ccc(OC)cc3c2-c2ccc(OCCN(C)C)cc2)c1 returned TDP2 absorb -6, Apaf-1 inh 75*, PAD4 inh -1, Apaf-1 inh conf2 23 and Rh110 quench 20.
`Cc1c(C)n(CC(O)CN2CCCCC2)c2ccccc12` (stereo not given) gave TDP2 absorb -3, GSTO1 counter 13, CTSL1 counter 4, Apaf-1 inh -1 and PAD4 inh -2.
For CN1CCN(c2ccc(-c3cccc(NC(=O)COc4ccccc4)c3)nn2)CC1 the results were TDP2 absorb -9, GSTO1 counter -7, CTSL1 counter 3, Apaf-1 inh 47*, PAD4 inh -1, Apaf-1 inh conf2 14 and Rh110 quench 5.
NS(=O)(=O)c1ccc(OCCCN2CCC(C(O)(c3ccccc3)c3ccccc3)CC2)cc1 was read as TDP2 absorb 3.
Screening O=[N+]([O-])c1cc2c(cc1C=Nc1ccccc1)OCO2 returned GSTO1 counter 23, CTSL1 counter -1, Apaf-1 inh 48*, PAD4 inh -13, Apaf-1 inh conf2 16 and Rh110 quench 7.
CCOC(=O)c1c2c(n(C)c1C)C(=O)C(=O)c1ccc(Br)cc1-2 was read as TDP2 absorb -3, GSTO1 counter 72*, CTSL1 counter 66*, Apaf-1 inh 96*, PAD4 inh -3, Apaf-1 inh conf2 72*, Rh110 quench 6 and Fluor interf inh >100.
COc1ccc2ccccc2c1C1CC(=O)N2CN(Cc3ccco3)CSC2=C1C#N (stereo not given) was read as TDP2 absorb -1, GSTO1 counter -4, CTSL1 counter 0, Apaf-1 inh 52*, PAD4 inh 1, Apaf-1 inh conf2 32 and Rh110 quench 8.
For COC(=O)c1c(NC(=O)c2nc3ccccc3s2)sc2c1CC(C)(C)NC2(C)C the results were TDP2 absorb 6, GSTO1 counter 3, CTSL1 counter 0, Apaf-1 inh 58*, PAD4 inh -1, Apaf-1 inh conf2 18 and Rh110 quench 7.
For O=C(O)c1ccc(N2C(=O)/C(=C/c3ccc(-c4ccc([N+](=O)[O-])cc4)o3)C=C2c2ccccc2)cc1 the results were GSTO1 counter -56, CTSL1 counter 1, Apaf-1 inh 52*, PAD4 inh -10, Apaf-1 inh conf2 8 and Rh110 quench 16.
`C[C@@H]1CCN(C2CC2)S(=O)(=O)c2c(cccc2N2CC[C@H](N(C)C)C2)O1` gave TDP2 absorb -10.
`O=C(O)Cc1cn(Cc2ccc(F)cc2)c2ccccc12` gave TDP2 absorb 5, GSTO1 counter 6, CTSL1 counter -3, Apaf-1 inh -9 and PAD4 inh 0.
`CCOc1ccc(C(=O)CSc2nnc(SCc3ccc(Cl)cc3)s2)cc1` gave TDP2 absorb -1.
For CCOC(=O)C(Cc1ccccc1)C1(C)Oc2ccccc2O1 (stereo not given) the results were TDP2 absorb -9.
For COc1ccc(CC(=O)N(C)CC(=O)Nc2ccccc2C(F)(F)F)cc1S(=O)(=O)N1CCOCC1 the results were GSTO1 counter -1, CTSL1 counter 1, Apaf-1 inh 46*, PAD4 inh 1, Apaf-1 inh conf2 37 and Rh110 quench 2.
For Cc1ccc(OCc2nnc(SCC(=O)Nc3ccc(S(=O)(=O)Nc4cc(C)nc(C)n4)cc3)n2Cc2ccco2)cc1 the results were TDP2 absorb 2.
For CC1CCCN(C2=C(NS(=O)(=O)c3ccc(Br)cc3)C(=O)c3ccccc3C2=O)C1 (stereo not given) the results were TDP2 absorb 20, GSTO1 counter 13, CTSL1 counter 1, Apaf-1 inh 51*, PAD4 inh -14, Apaf-1 inh conf2 31 and Rh110 quench -2.
`CCCCCc1ccc(OCCCC[n+]2ccccc2)c(CCCCC)c1` gave GSTO1 counter 9, CTSL1 counter 2, Apaf-1 inh 59*, PAD4 inh 0, Apaf-1 inh conf2 39 and Rh110 quench 12.
`CCCCN1CCN(C(=O)c2ccc(CNC(=O)c3cccc(Br)c3)cc2)CC1` gave TDP2 absorb -2.
`COC(=O)[C@]12C[C@H](CC(=O)NCCC(C)C)C(=O)N(CCC3=CCCCC3)C1=C[C@H](C1CCCC1)O[C@@H]2C` gave TDP2 absorb 0.
`Cc1ccc2c(c1)c1ccc3c(c1n2C)C(=O)C=CC3=O` gave TDP2 absorb 7, Apaf-1 inh 57*, Apaf-1 inh conf2 40*, Rh110 quench 2 and Fluor interf inh >100.
COc1ccc(CN2CCC(CNC(=O)Nc3ccc(C)c(F)c3)CC2)cc1 was read as TDP2 absorb 10.
For CCOC(=O)CC[C@@]1(C(=O)OCC)C[C@@H](CC(=O)NCC23CC4CC(CC(C4)C2)C3)C(=O)N2CCCC=C21 the results were TDP2 absorb -1.
`O=c1ccc(Br)c[nH]1` gave TDP2 absorb 4, GSTO1 counter 5, CTSL1 counter 2, Apaf-1 inh 2 and PAD4 inh -5.
For Cc1noc(/C=C/c2cccs2)c1S(=O)(=O)N1CCC(C(=O)NCCCN2CCC(C)CC2)CC1 the results were TDP2 absorb -8, GSTO1 counter 8, CTSL1 counter -7, Apaf-1 inh 40*, PAD4 inh 3, Apaf-1 inh conf2 16 and Rh110 quench 7.
CCOc1cccc(N(C(=O)C2COc3ccccc3O2)C(C(=O)NC2CCCCC2)c2ccc(O)cc2)c1 (stereo not given) was read as TDP2 absorb -18, GSTO1 counter 0, CTSL1 counter 1, Apaf-1 inh 47*, PAD4 inh 2, Apaf-1 inh conf2 11 and Rh110 quench 1.
Cc1cc2ccccc2n1CCNC(=O)C1CCCCC1 was read as TDP2 absorb -4, GSTO1 counter 6, CTSL1 counter -2, Apaf-1 inh 44*, PAD4 inh 1, Apaf-1 inh conf2 8 and Rh110 quench 7.
`COc1cccc(CNC(=O)[C@H]2CCCN2C(=O)[C@H]2CCCN2S(=O)(=O)c2cccc(C)c2)c1` gave TDP2 absorb 4.
For CCCCCCc1ccc(NC(=O)[C@@H]2CC=C[C@@H]3CCN(Cc4ccccc4)C(=O)[C@@H]32)cc1 the results were TDP2 absorb -4.
